A1 apoptosis 2 – compounds inhibiting A1, read as caspase activation | MEF A1-2A-BIM cells, caspase-Glo luminescence, 3 h; percent of clofoctol response, DMSO zero | caspase activation, % (concentration not given with the values) | 24,000 tested, under 10 active | AID 2465; in the data active = caspase activation above about 5.9%
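System: mouse embryonic fibroblasts co-expressing A1 and BIM (A1-2A-BIM), primed for A1 dependence; amount: 2500 cells/well; doses: 50 nL pinned compound; schedule: cells settled overnight, compound exposure 3 h at 37 °C, 5% CO2; detection: Caspase-Glo 3/7 luminescence, 1 h at room temperature; read-out: Caspase-3/7 activation, seen as rise in luminescence signal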
INS-1E ATP HTS – INS-1E beta cell protection from cytokine death; INS-1E cytokine-induced death, ATP luminescence, 48 h; normalised: neutral wells 0, positive control 100; protection from cytokine-induced ATP loss, % at 10 µM; 20,000 tested, 0.1% active; AID 488910;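 active = mean replicate protection from cytokine-induced ATP loss at least 50% and at least 75% of replicates each reaching 50%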
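assay system = INS-1E rat insulinoma cells | amount = 8000 cells per well | medium = phenol-red-free RPMI with 5% fetal bovine serum | doses = one compound concentration, pin transfer | timing = 48 h cytokine plus compound treatment, 10 min reagent incubation | also added = IL-1β, TNF-α and IFN-γ cytokine mix | signal = CellTiter-Glo luminescence measuring cellular ATP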
T cruzi HTS – blocks T. cruzi growth inside host cells | 22,000 tested, 4.9% active | intracellular Trypanosoma cruzi in host cells, plate reader | AID 651903 | activity score (inhibition), % at 5.01 µM; in the data active = activity score above about 55%;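 note: parasites and compound incubated about four days before reading; 0% = median of neutral control wells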
Starred values were filed as active, the others as inactive; . = not tested or not shown. Many of the other results were omitted from the sample, so hits are more common in it than they were.

SMILES | A1 apoptosis 2 | INS-1E ATP HTS | T cruzi HTS
C[C@H](CO)N1C[C@H](C)[C@@H](CN(C)C)OCCCC[C@H](C)Oc2ccc(NC(=O)c3ccccc3)cc2C1=O | 0 | . | .
C[C@@H]1CN([C@H](C)CO)C(=O)c2cccc(NC(=O)NC3CCCCC3)c2O[C@@H]1CN(C)Cc1ccc(Oc2ccccc2)cc1 | -1 | -55 | 64*
Cc1ccc(S(=O)(=O)Nc2ccc3c(c2)C(=O)N([C@@H](C)CO)C[C@H](C)[C@H](CN(C)Cc2ccccc2)O3)cc1 | -1 | . | 1
C[C@H](CO)N1C[C@H](C)[C@H](CN(C)S(=O)(=O)c2cccc(F)c2)Oc2ncc(C#Cc3ccc(C(F)(F)F)cc3)cc2C1=O | 0 | . | 85*
C[C@H](CO)N1C[C@H](C)[C@@H](CN(C)Cc2ccc(C(F)(F)F)cc2)OCc2cnnn2CCCC1=O | 0 | . | 61*
C[C@H](CO)N1C[C@H](C)[C@@H](CN(C)CC2CC2)Oc2c(NC(=O)c3ccncc3)cccc2C1=O | 1 | 10 | 17
C[C@H]1CN([C@@H](C)CO)C(=O)Cc2cc(NS(=O)(=O)c3cccs3)ccc2O[C@H]1CN(C)Cc1ccc(-c2ccccc2)cc1 | . | -35 | 57*
COc1ccc(NC(=O)Nc2cccc3c2O[C@H](CN(C)Cc2ccc4c(c2)OCO4)[C@@H](C)CN([C@H](C)CO)C3=O)cc1 | . | -7 | 4
COc1cc(Cl)c(/C=N/NC(=O)CCCCCCC(=O)Nc2ccccc2O)c(Cl)c1OC | . | 3 | -12
C[C@@H]1CN([C@@H](C)CO)C(=O)c2cc(NC(=O)c3ccccc3)ccc2O[C@@H](C)CCCCO[C@@H]1CN(C)C | 0 | . | .
C[C@@H]1CN([C@@H](C)CO)C(=O)CCCn2cc(nn2)CO[C@H]1CN(C)C(=O)CCC(F)(F)F | 0 | . | -4
C[C@H](CO)N1C[C@H](C)[C@H](CN(C)S(=O)(=O)c2cccs2)Oc2ncc(C#Cc3ccccc3)cc2C1=O | 1 | . | 73*
COc1ccc(S(=O)(=O)Nc2ccc3c(c2)C(=O)N([C@@H](C)CO)C[C@@H](C)[C@@H](CN(C)Cc2ccc(Cl)c(Cl)c2)O3)cc1 | 1 | -25 | 12
Cc1noc(C)c1S(=O)(=O)Nc1ccc2c(c1)C(=O)N([C@@H](C)CO)C[C@@H](C)[C@@H](CN(C)Cc1ccc(Cl)c(Cl)c1)O2 | . | -4 | 50
COc1ccc(CN(C)C[C@@H]2Oc3ccc(NC(=O)Cc4cn(C)c5ccccc45)cc3CC(=O)N([C@H](C)CO)C[C@H]2C)cc1 | 0 | -8 | 65*
C[C@H]1CN([C@@H](C)CO)C(=O)c2cc(NC(=O)Cc3ccccc3)ccc2O[C@H]1CN(C)Cc1ccc(Oc2ccccc2)cc1 | . | -23 | -8
C[C@H]1CN([C@@H](C)CO)C(=O)c2cccc(NC(=O)c3cnccn3)c2O[C@@H]1CN(C)Cc1ccc(Cl)c(Cl)c1 | . | -8 | -11
C[C@H](CO)N1C[C@H](C)[C@H](CN(C)Cc2ccc(C(=O)Nc3ccccc3N)cc2)Oc2c(cccc2N(C)C)C1=O | . | 21 | 56*
C[C@@H]1CN([C@@H](C)CO)C(=O)Cc2cc(NC(=O)Cc3cn(C)c4ccccc34)ccc2O[C@@H]1CN(C)Cc1ccc(Cl)c(Cl)c1 | . | -46 | 69*
C[C@H]1CN([C@@H](C)CO)C(=O)Cc2cc(NC(=O)Nc3ccccc3)ccc2O[C@H]1CN(C)Cc1ccc(Oc2ccccc2)cc1 | . | -16 | -4
CC(C)NC(=O)N(C)C[C@@H]1OCCCC[C@@H](C)Oc2ccc(NC(=O)c3ccncc3)cc2C(=O)N([C@H](C)CO)C[C@H]1C | 1 | . | .
CNC[C@@H]1Oc2ncc(-c3cc4ccccc4o3)cc2C(=O)N([C@H](C)CO)C[C@@H]1C | -1 | . | 79*
C[C@@H]1CN([C@@H](C)CO)C(=O)c2cc(NC(=O)Nc3ccc(F)cc3)ccc2O[C@H]1CN(C)Cc1ccccc1 | 1 | -1 | 6
COc1ccc(NC(=O)N(C)C[C@@H]2OCc3cnnn3CCCC(=O)N([C@H](C)CO)C[C@H]2C)c(OC)c1 | . | . | 3
Cc1ccc(S(=O)(=O)N(C)C[C@@H]2Oc3c(NC(=O)Nc4ccc(C(F)(F)F)cc4)cccc3C(=O)N([C@@H](C)CO)C[C@@H]2C)cc1 | . | -26 | -1
C[C@H]1CN([C@@H](C)CO)C(=O)c2cccc(NC(=O)c3nc4ccccc4s3)c2O[C@@H]1CN(C)Cc1ccc(Oc2ccccc2)cc1 | 0 | -11 | 54
C[C@@H]1CN([C@@H](C)CO)C(=O)Cc2cc(NS(=O)(=O)c3ccc(F)cc3)ccc2O[C@@H]1CN(C)Cc1ccc(-c2ccccc2)cc1 | -1 | -22 | 63*

From PubChem
